In brackets after ≈: the same amount, converted by molar mass.
Assays:
[1] = system: Respiratory syncytial virus; assay: Antiviral activity against respiratory syncytial virus in human HeLa cells assessed as inhibition of virus-induced cytopathogenicity; type: functional
Procedure, shortened: (§1)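 Confluent cell monolayers (E6SM, HEL, HeLa or Vero, per line) inoculated with 100 CCID50 virus; 1 h adsorption, residual virus removed, then incubated with compound at 400, 200, 100 … µg/ml. Cytopathicity scored once complete in untreated virus controls; MIC = concentration inhibiting virus-induced cytopathicity.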

Human alphaherpesvirus 1 [2] = assay: Antiviral activity against HSV1 KOS in human E6SM cells assessed as reduction of virus-induced cytopathogenicity; type: functional; settings: Human alphaherpesvirus 1, KOS; procedure, shortened: as §1
Human respirovirus 3 = assay: Antiviral activity against Parainfluenza 3 virus in african green monkey Vero cells assessed as reduction of virus-induced cytopathogenicity; type: functional; procedure, shortened: as §1
[3] = system: Human immunodeficiency virus 2; assay: Antiviral activity against HIV2 ROD in human MT4 cells assessed as protection against virus-induced cytopathogenicity by MTT assay; type: functional, organism-based; design: Activity: concentration or dose not given beside the values; settings: for IC50: Human immunodeficiency virus 2, ROD, MT4
Procedure, shortened: (§2)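 MT-4 cells at 6 × 10⁵ cells/ml infected with HIV-1 IIIB or HIV-2 ROD at 100–300 CCID50; compounds in serial five-fold dilutions, triplicate mock- and virus-infected wells. MTT viability read at 540 and 690 nm after 5 days, median OD of three wells; EC50 = 50% protection from viral cytopathic effect.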

[4] = system: Vesicular stomatitis virus; assay: Antiviral activity against vesicular stomatitis virus in human HeLa cells assessed as inhibition of virus-induced cytopathogenicity; type: functional; procedure, shortened: as §1
[5] = Cytotoxicity against human E6SM cells; type: cell-based; settings: E6SM cells
Procedure, shortened: (§3)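 Uninfected cell cultures exposed to test compounds alongside antiviral assays; minimum cytotoxic concentration (MCC) = concentration causing a microscopically detectable alteration of cell morphology.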

[6] = system: Vesicular stomatitis virus; assay: Antiviral activity against in Vesicular stomatitis virus in human E6SM cells assessed as reduction of virus-induced cytopathogenicity; type: functional; procedure, shortened: as §1
Human alphaherpesvirus 2 [7] = assay: Antiviral activity against HSV2 G in human E6SM cells assessed as reduction of virus-induced cytopathogenicity; type: functional; settings: Human alphaherpesvirus 2, G; procedure, shortened: as §1
Sindbis virus = assay: Antiviral activity against Sindbis virus in african green monkey Vero cells assessed as reduction of virus-induced cytopathogenicity; type: functional; procedure, shortened: as §1
Human alphaherpesvirus 2 [8] = assay: Antiviral activity against HSV2 G in human HEL cells assessed as reduction of virus-induced cytopathogenicity; type: functional; settings: Human alphaherpesvirus 2, G; procedure, shortened: as §1
[9] = system: Mammalian orthoreovirus 1; assay: Antiviral activity against Reo virus 1 in african green monkey Vero cells assessed as reduction of virus-induced cytopathogenicity; type: functional; procedure, shortened: as §1
Human alphaherpesvirus 1 [10] = assay: Antiviral activity against thymidine kinase deficient and acyclovir resistant HSV1 KOS in human E6SM cells assessed as reduction of virus-induced cytopathogenicity; type: functional; settings: Human alphaherpesvirus 1, KOS; procedure, shortened: as §1
Vero = assay: Cytotoxicity against african green monkey Vero cells; type: cell-based; settings: chlorocebus sabaeus; procedure, shortened: as §3
[11] = Cytotoxicity against human MT4 cells by MTT assay; type: cell-based
Procedure, shortened: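 Mock-infected MT-4 cells (6 × 10⁵ cells/ml) with serial five-fold compound dilutions in triplicate; MTT reduction read at 540 and 690 nm after 5 days, median OD of three wells; CC50 = concentration reducing OD540 of mock-infected control by 50%.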

Coxsackievirus B4 [12] = assay: Antiviral activity against Coxsackie virus B4 in human HeLa cells assessed as inhibition of virus-induced cytopathogenicity; type: functional; settings: Enterovirus B; procedure, shortened: as §1
[13] = system: Human immunodeficiency virus 1; assay: Antiviral activity against HIV1 3B in human MT4 cells assessed as protection against virus-induced cytopathogenicity by MTT assay; type: functional, organism-based; design: Activity: concentration or dose not given beside the values; settings: for IC50: Human immunodeficiency virus 1, 3B, MT4; procedure, shortened: as §2
Coxsackievirus B4 [14] = assay: Antiviral activity against Coxsackie virus B4 in african green monkey Vero cells assessed as reduction of virus-induced cytopathogenicity; type: functional; settings: Enterovirus B; procedure, shortened: as §1
[15] = system: Vesicular stomatitis virus; assay: Antiviral activity against in Vesicular stomatitis virus in human HEL cells assessed as reduction of virus-induced cytopathogenicity; type: functional; procedure, shortened: as §1
Punta Toro virus = assay: Antiviral activity against Punta Toro virus in african green monkey Vero cells assessed as reduction of virus-induced cytopathogenicity; type: functional; procedure, shortened: as §1
[16] = Cytotoxicity against human HeLa cells; type: cell-based; procedure, shortened: as §3
[17] = Cytotoxicity against human HEL cells assessed as alteration of cell morphology; type: cell-based; procedure, shortened: as §3
Human alphaherpesvirus 1 [18] = assay: Antiviral activity against HSV1 KOS in human HEL cells assessed as reduction of virus-induced cytopathogenicity; type: functional; settings: Human alphaherpesvirus 1, KOS; procedure, shortened: as §1
Human alphaherpesvirus 1 [19] = assay: Antiviral activity against thymidine kinase deficient and acyclovir resistant HSV1 KOS in human HEL cells assessed as reduction of virus-induced cytopathogenicity; type: functional; settings: Human alphaherpesvirus 1, KOS; procedure, shortened: as §1

| Compound | MIC [1] [µg/mL] | MIC (Human alphaherpesvirus 1 [2]) [µg/mL] | MIC (Human respirovirus 3) [µg/mL] | Activity [3] [%] | IC50 [3] [µg/mL] | MIC [4] [µg/mL] | MCC [5] [µg/mL] | MIC [6] [µg/mL] | MIC (Human alphaherpesvirus 2 [7]) [µg/mL] | MIC (Sindbis virus) [µg/mL] | MIC (Human alphaherpesvirus 2 [8]) [µg/mL] | MIC [9] [µg/mL] | MIC (Human alphaherpesvirus 1 [10]) [µg/mL] | Activity (Vero) | CC50 [11] [µg/mL] | MIC (Coxsackievirus B4 [12]) [µg/mL] | Activity [13] [%] | IC50 [13] [µg/mL] | MIC (Coxsackievirus B4 [14]) [µg/mL] | MIC [15] [µg/mL] | further results |
| --- | --- | --- | --- | --- | --- | --- | --- | --- | --- | --- | --- | --- | --- | --- | --- | --- | --- | --- | --- | --- | --- |
| C=CCNC(=S)Nc1ccc(-c2n[nH]c(=S)n2CC)cc1 | > 80 | 240 (≈ 751 µM) | > 80 | 0 | > 57 | > 80 | 400 | > 80 | 240 (≈ 751 µM) | > 80 | 240 (≈ 751 µM) | > 80 | 240 (≈ 751 µM) | >= 80 ug ml-1 | 57 (≈ 178 µM) | > 80 | 8.5 | > 57 | > 80 | > 80 | MIC (Punta Toro virus): 80 µg/mL (≈ 250 µM); MCC [16]: 400 µg/mL; MCC [17]: 400 µg/mL; MIC (Human alphaherpesvirus 1 [18]): 240 µg/mL (≈ 751 µM); MIC (Human alphaherpesvirus 1 [19]): 240 µg/mL (≈ 751 µM) |
| CCCCCCNC(=S)Nc1ccc(-c2n[nH]c(=S)n2-c2ccccc2)cc1 | > 80 | > 16 | > 80 | 3 | > 3.99 | > 80 | ≥ 16 | > 16 | > 16 | > 80 | > 16 | > 80 | > 16 | 400 µg/mL | 3.99 (≈ 9.69 µM) | > 80 | 16 | > 3.99 | > 80 | > 16 | MIC (Punta Toro virus): > 80 µg/mL; MCC [16]: 400 µg/mL; MCC [17]: ≥ 16 µg/mL; MIC (Human alphaherpesvirus 1 [18]): > 16 µg/mL; MIC (Human alphaherpesvirus 1 [19]): > 16 µg/mL |
| CNC(=S)Nc1ccc(-c2n[nH]c(=S)n2-c2ccccc2)cc1 | > 400 | 240 (≈ 703 µM) | > 80 | 0 | > 94.4 | > 400 | 400 | > 80 | > 80 | > 80 | > 80 | > 80 | 240 (≈ 703 µM) | >= 80 ug ml-1 | 94.4 (≈ 276 µM) | > 400 | 23.5 | > 94.4 | > 80 | > 80 | MIC (Punta Toro virus): > 80 µg/mL; MCC [16]: ≥ 400 µg/mL; MCC [17]: 400 µg/mL; MIC (Human alphaherpesvirus 1 [18]): 240 µg/mL (≈ 703 µM); MIC (Human alphaherpesvirus 1 [19]): 240 µg/mL (≈ 703 µM) |
| C=CCNC(=S)Nc1ccc(-c2n[nH]c(=S)n2CCc2ccccc2)cc1 | > 80 | > 80 | > 80 | 0 | > 13 | > 80 | 400 | > 80 | > 80 | > 80 | > 80 | > 80 | > 80 | >= 80 ug ml-1 | 13 (≈ 32.9 µM) | > 80 | 9 | > 13 | > 80 | > 80 | MIC (Punta Toro virus): > 80 µg/mL; MCC [16]: 400 µg/mL; MCC [17]: 400 µg/mL; MIC (Human alphaherpesvirus 1 [18]): > 80 µg/mL; MIC (Human alphaherpesvirus 1 [19]): > 80 µg/mL |
| C=CCNC(=S)Nc1ccc(-c2n[nH]c(=S)n2-c2ccccc2)cc1 | > 400 | > 80 | > 400 | 0 | > 55.1 | > 400 | ≥ 80 | > 80 | > 80 | > 400 | > 80 | > 400 | > 80 | >= 400 ug ml-1 | 55.1 (≈ 150 µM) | > 400 | 13.5 | > 55.1 | > 400 | > 80 | MIC (Punta Toro virus): > 400 µg/mL; MCC [16]: ≥ 400 µg/mL; MCC [17]: ≥ 80 µg/mL; MIC (Human alphaherpesvirus 1 [18]): > 80 µg/mL; MIC (Human alphaherpesvirus 1 [19]): > 80 µg/mL |
| S=C(Nc1ccccc1)Nc1ccc(-c2n[nH]c(=S)n2-c2ccccc2)cc1 | > 80 | > 80 | > 16 | 0 | > 28.6 | > 80 | ≥ 80 | > 80 | > 80 | > 16 | > 80 | > 16 | > 80 | 80 µg/mL | 28.6 (≈ 70.8 µM) | > 80 | 25 | > 28.6 | > 16 | > 80 | MIC (Punta Toro virus): > 16 µg/mL; MCC [16]: 80 µg/mL; MCC [17]: ≥ 80 µg/mL; MIC (Human alphaherpesvirus 1 [18]): > 80 µg/mL; MIC (Human alphaherpesvirus 1 [19]): > 80 µg/mL |

From ChEMBL document CHEMBL1149790, “Synthesis of some novel thiourea derivatives obtained from 5-[(4-aminophenoxy)methyl]-4-alkyl/aryl-2,4-dihydro-3H-1,2,4-triazole-3-thiones and evaluation as antiviral/anti-HIV and anti-tuberculosis agents” (Eur J Med Chem, 2008)
